Test results taken from ChEMBL document CHEMBL1124171, “Ergolines as selective 5-HT1 agonists” (J Med Chem, 1988).

Columns and labels:
[1] = test system: Rattus norvegicus; experiment: Effect on serotonin in rat whole brain, after sc administration (0.1 mg/kg dose) (experiment 1); format: functional, organism-based
[2] = test system: Rattus norvegicus; experiment: Effect on 5-hydroxyindoleacetic acid in rat whole brain, after sc administration (0.03 mg/kg dose) (experiment 1); format: functional, organism-based
Summary of the method: (§1)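 Drug was given sc in dilute HCl to male Wistar rats (~150 g), with decapitation 1 h later. Whole brains were frozen on dry ice and held at −15 °C. […] Results are mean ± SE, five rats/group, P < 0.05 versus vehicle control.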

[3] = organism: Rattus norvegicus; experiment: Effect of […] on the elevation of serum corticosterone at a dose 100 ug/mL No pretreatment; format: functional, organism-based
Summary of the method: (§2)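 Rats got p-chlorophenylalanine (300 mg/kg, ip) or no pretreatment. 24 h later, drug (0.3 mg/kg, sc, dilute HCl) or p-chloroamphetamine HCl (2.5 mg/kg, ip) was given, and rats were killed 1 h after. Serum corticosterone was measured spectrofluorometrically. Results are mean ± SE, five male Wistar rats/group.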

[4] = test system: Rattus norvegicus; experiment: Effect on concentrations of serotonin in rat brain hypothalamus after 0.3 mg/kg sc administration; format: functional, organism-based; set-up: dose 0.3 mg/kg
Summary of the method: (§3)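 Male Wistar rats (~150 g) were injected sc with drug in dilute HCl and decapitated 1 h later. Hypothalamus and striatum were dissected and frozen on dry ice. […] Results are mean ± SE, five rats/group, P < 0.05.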

[5] = test system: Rattus norvegicus; experiment: Effect on homovanillic acid concentration in rat striatum, after 0.1 mg/kg sc administration; format: functional; conditions: route subcutaneous
Summary of the method: (§4)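 Male Wistar rats (~150 g) were given drug or apomorphine HCl sc and decapitated 1 h later. Striatal DOPAC and HVA were quantified by LC with electrochemical detection. Results are mean ± SE, five rats/group, P < 0.05.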

[6] = test system: Rattus norvegicus; experiment: Effect on 3,4- dihydroxyphenylacetic acid concentration in rat striatum, after 0.03 mg/kg sc administration; format: functional; conditions: route subcutaneous; summary of the method: as §4
[7] = test system: Rattus norvegicus; experiment: Effect on serum corticosterone in serum of rats after sc administration (0.1 mg/kg dose) (experiment 1); format: functional, organism-based
Summary of the method: (§5)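 Male Wistar rats (~150 g) housed at 24 °C with lights 7 a.m.–7 p.m. Compound in dilute HCl given sc 1 h before decapitation. Serum corticosterone measured spectrofluorometrically, μg/100 mL. Five rats per group, mean ± SE. Significance set at P < 0.05 versus the vehicle control.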

[8] = test system: Rattus norvegicus; experiment: Decreased accumulation of 5-hydroxytryptophan after decarboxylase inhibition in the hypothalamus of rat at a dose 0.03mg/Kg, sc; format: functional, organism-based
Summary of the method: (§6)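 Male Wistar rats (~150 g) got drug sc in dilute HCl. NSD 1015 (100 mg/kg, ip) was given 30 min after drug and 30 min before decapitation. Hypothalamic 5-HTP was measured by LC with electrochemical detection. Results are mean ± SE, five rats per treated group and six controls; significance at P < 0.01.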

[9] = organism: Rattus norvegicus; experiment: Effect of fluoxetine on the elevation of serum corticosterone at a dose 100 ug/mL, No pretreatment; format: functional, organism-based
Summary of the method: as §2, with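 “fluoxetine HCl (10” for “p-chlorophenylalanine (300”, “16” for “24”, “with decapitation” for “and rats were killed”, “rats/group, P < 0.05.” for “rats/group.”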

[10] = test system: Rattus norvegicus; experiment: Effect on homovanillic acid concentration in rat striatum, after 0.03 mg/kg sc administration; format: functional; conditions: route subcutaneous; summary of the method: as §4
[11] = organism: Rattus norvegicus; experiment: Effect of fluoxetine on the elevation of serum corticosterone, Fluoxetine pretreament; format: functional, organism-based
Summary of the method: as §2, with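 “fluoxetine HCl (10” for “p-chlorophenylalanine (300”, “16” for “24”, “with decapitation” for “and rats were killed”, “rats/group, P < 0.05.” for “rats/group.”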

[12] = test system: Rattus norvegicus; experiment: Effect of Metergoline on the elevation of serum corticosterone, after sc administration (1.0 mg/kg) Metergoline pretreament; format: functional, organism-based
Summary of the method: (§7)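 Male Wistar rats (~150 g) received metergoline (3 mg/kg, ip) or no pretreatment. Drug was given sc in dilute HCl 1 h later, and rats were decapitated 1 h after that. Serum corticosterone was determined spectrofluorometrically. Results are mean ± SE, five rats/group, P < 0.05 versus the corresponding control.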

[13] = test system: Rattus norvegicus; experiment: Minimum effective dose required to increase (MED) corticosterone in rat serum, sc; format: functional; conditions: read-out: MED
Summary of the method: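 Male Wistar rats (~150 g). Compound in dilute HCl given sc at graded doses 1 h before decapitation. Whole-brain 5-HIAA measured by LC with electrochemical detection; serum corticosterone measured spectrofluorometrically. Minimum effective dose is the lowest dose giving a significant difference from control (P < 0.05).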

[14] = test system: Rattus norvegicus; experiment: Effect of Metergoline on the elevation of serum corticosterone, after sc administration (1.0 mg/kg) No pretreatment; format: functional, organism-based; summary of the method: as §7
[15] = test system: Rattus norvegicus; experiment: Effect on 5-hydroxyindoleacetic acid in rat whole brain, after sc administration (0 mg/kg dose) (experiment 2); format: functional, organism-based; summary of the method: as §1
[16] = test system: Rattus norvegicus; experiment: Effect of Metergoline on the elevation of serum corticosterone, after sc administration (0 mg/kg) No pretreatment; format: functional, organism-based; summary of the method: as §7
[17] = test system: Rattus norvegicus; experiment: Effect on serum corticosterone in serum of rats after sc administration (0.3 mg/kg dose) (experiment 1); format: functional, organism-based; summary of the method: as §5
[18] = test system: Rattus norvegicus; experiment: Decreased accumulation of 5-hydroxytryptophan after decarboxylase inhibition in the hypothalamus of rat at a dose 0mg/Kg, sc; format: functional, organism-based; summary of the method: as §6
[19] = test system: Rattus norvegicus; experiment: Effect on 5-hydroxyindoleacetic acid in rat whole brain, after sc administration (0.1 mg/kg dose) (experiment 1); format: functional, organism-based; summary of the method: as §1
[20] = test system: Rattus norvegicus; experiment: Effect on 5-hydroxyindoleacetic acid in rat whole brain, after sc administration (0.03 mg/kg dose) (experiment 2); format: functional, organism-based; summary of the method: as §1
[21] = test system: Rattus norvegicus; experiment: Effect on concentration of serotonin in rat brain striatum after 0.3 mg/kg sc administration; format: functional, organism-based; set-up: dose 0.3 mg/kg; summary of the method: as §3
[22] = biological target: Serotonin 2 (5-HT2) receptor (Rattus norvegicus, UniProt P30994+P08909+P14842); experiment: Binding affinity at 5-hydroxytryptamine 2 receptor from rat frontal cortex homogenates by [3H]-spiperone displacement.; format: tissue-based
[23] = test system: Rattus norvegicus; experiment: Decreased accumulation of 5-hydroxytryptophan after decarboxylase inhibition in the hypothalamus of rat at a dose 0.01mg/Kg, sc; format: functional, organism-based; summary of the method: as §6
[24] = test system: Rattus norvegicus; experiment: Effect on serotonin in rat whole brain, after sc administration (0 mg/kg dose) (experiment 2); format: functional, organism-based; summary of the method: as §1
[25] = test system: Rattus norvegicus; experiment: Effect on homovanillic acid concentration in rat striatum, after 0.3 mg/kg sc administration; format: functional; conditions: route subcutaneous; summary of the method: as §4
[26] = test system: Rattus norvegicus; experiment: Effect on 5-hydroxyindoleacetic acid in rat whole brain, after sc administration (0 mg/kg dose) (experiment 1); format: functional, organism-based; summary of the method: as §1
[27] = test system: Rattus norvegicus; experiment: Decreased accumulation of 5-hydroxytryptophan after decarboxylase inhibition in the hypothalamus of rat at a dose 0.3 mg/Kg, sc; format: functional, organism-based; summary of the method: as §6
[28] = test system: Rattus norvegicus; experiment: Effect on serum corticosterone in serum of rats after sc administration (1 mg/kg dose) (experiment 1); format: functional, organism-based; summary of the method: as §5
[29] = test system: Rattus norvegicus; experiment: Effect on serotonin in rat whole brain, after sc administration (1 mg/kg dose) (experiment 1); format: functional, organism-based
[30] = test system: Rattus norvegicus; experiment: Effect on serum corticosterone in serum of rats after sc administration (0.03 mg/kg dose) (experiment 1); format: functional, organism-based; summary of the method: as §5
[31] = test system: Rattus norvegicus; experiment: Effect on 3,4-dihydroxyphenylacetic acid concentration in rat striatum, after 0.1 mg/kg sc administration; format: functional; conditions: route subcutaneous; summary of the method: as §4
[32] = test system: Rattus norvegicus; experiment: Effect on 5-hydroxyindoleacetic acid in rat whole brain, after sc administration (1 mg/kg dose) (experiment 1); format: functional, organism-based; summary of the method: as §1
[33] = test system: Rattus norvegicus; experiment: Effect on 3,4-dihydroxyphenylacetic acid concentration in rat striatum, after 0.3 mg/kg sc administration; format: functional; conditions: route subcutaneous; summary of the method: as §4
[34] = test system: Rattus norvegicus; experiment: Effect on concentration of 5HIAA in rat brain striatum after 0.3 mg/kg sc administration; format: functional, organism-based; set-up: dose 0.3 mg/kg; summary of the method: as §3

C[C@@H]1C=C2c3cccc4c3[C@@H](CN4)C[C@H]2N(C)C1
Concentration [1]: 2.59 nM/g | Concentration [2]: 1.52 nM/g | Serum corticosterone [3]: 47.3 µg/mL | Concentration [4]: 4.78 mg/kg | Homovanillic acid concentration [5]: 3.65 nM/g | DOPAC concentration [6]: 3.81 nM/g | Concentration [7]: 33.8 nM/g | Concentration [8]: 1.19 nM/g | Serum corticosterone [9]: < 68.2 µg/mL | Homovanillic acid concentration [10]: 2.89 nM/g | Serum corticosterone [11]: < 61.2 µg/mL | Serum corticosterone [12]: 61.2 µg/mL | minimal effective dose [13]: 0.1 mg/kg | Serum corticosterone [14]: 70.8 µg/mL | Concentration [15]: 2.2 nM/g | Serum corticosterone [16]: 4.3 µg/mL | Concentration [17]: 46.6 nM/g | Concentration [18]: 1.92 nM/g | Concentration [19]: 1.45 nM/g | Concentration [20]: 1.9 nM/g | Concentration [21]: 1.94 mg/kg | IC50 [22]: 1.665 µM | Concentration [23]: 1.64 nM/g | Concentration [24]: 2.66 nM/g | Homovanillic acid concentration [25]: 3.27 nM/g | Concentration [26]: 1.89 nM/g | Concentration [27]: 0.71 nM/g | Concentration [28]: 70.8 nM/g | Concentration [29]: 3.02 nM/g | Concentration [30]: 6.5 nM/g | DOPAC concentration [31]: 4.44 nM/g | Concentration [32]: 1.47 nM/g | DOPAC concentration [33]: 4.62 nM/g | Concentration [34]: < 2.38 mg/kg
